Experimental data collected from several papers.
Each line is one published result; the experiments were not run side by side.
Target: Tyrosine-protein kinase Lyn (LYN, Homo sapiens, UniProt P07948)
Concentration: 1 µM

SMILES	effect on	method	remaining binding [%]
N[C@H]1CCN(c2nccc(-c3cnn4ncccc34)n2)C1	binding		99
CC1=C(C#N)C(c2ccc3c(c2)c(NC(=O)c2ccccc2C)nn3C)C(C#N)=C(C)N1	cell-free assay	competition with immobilised ligand	89
CN(C)c1nccc(-c2cnc3ncccn23)n1	binding		100
CCS(=O)(=O)c1cc2cc(C[C@@](O)(CC(C)(C)c3ccc(F)cc3C(N)=O)C(F)(F)F)[nH]c2cn1	cell-free assay	competition with immobilised ligand	100
Cc1ccc(-n2nc(C(C)(C)C)cc2NC(=O)Nc2ccc(-n3c(N)c(C(N)=O)c4nc5ccccc5nc43)cc2)cc1	cell-free assay	competition with immobilised ligand	0.85
O=C(NCC1CCOCC1)c1n[nH]cc1NC(=O)c1c(F)cccc1F	binding	competition with immobilised ligand	92
CN(c1nccc(-c2cnn3ncccc23)n1)C1CC1	binding		86
Nc1ncc2c(n1)-c1c([nH]c3ccc(C#CC4CC4)cc13)CCCC2	binding	competition with immobilised ligand	93
COc1ccnn2ncc(-c3ccnc(N(C)C)n3)c12	binding		100
CNC(=O)[C@@H]1CC[C@@H](n2c(-c3ccc4cnccc4c3)nc3ccc(C(=O)NCc4cccc(C(N)=O)c4)cc32)C1	binding	competition with immobilised ligand	95
CC1CCCN1c1nccc(-c2cnn3ncccc23)n1 (stereo not drawn)	binding		84
O=C(NCCCN1CCOCC1)c1ccc(Nc2nccc(-c3cc4ccccc4s3)n2)cc1	binding	competition with immobilised ligand	94
c1cnn2ncc(-c3ccnc(N4CCC45COC5)n3)c2c1	binding		88
CSc1cccnc1N1CCN(Cc2nc3ccccc3[nH]2)CC1	cell-free assay	competition with immobilised ligand	95
O=C(NCCCN1CCOCC1)c1ccc(Nc2ncc(Cl)c(-c3ccc(Cl)s3)n2)cc1	binding	competition with immobilised ligand	87
O=C(NCc1ncc(C(F)(F)F)cc1Cl)c1ccc2c(c1)C1(CCS(=O)(=O)CC1)[C@H](C1CC1)N2S(=O)(=O)c1ccc(F)cc1	cell-free assay	competition with immobilised ligand	100
C[C@H]1CCN(c2nccc(-c3cnn4ncccc34)n2)C1	binding		64
O=C(c1ccc(Nc2ncc(Cl)c(-c3cc4ccccc4s3)n2)cc1)N1CCC(N2CCCC2)CC1	binding	competition with immobilised ligand	83
CN(C)C(=O)Cn1cc(-c2nc([C@@](C)(c3ccc(-c4cnc(N)nc4)cc3)C3CC3)no2)cn1	cell-free assay	competition with immobilised ligand	87
CCN1CCN(Cc2ccc(C(=O)Nc3ccc(C)c(Oc4ccc5c(c4)CC(=O)N5)c3)cc2C(F)(F)F)CC1	binding	competition with immobilised ligand	52
CNC(=O)Nc1ccc2c(c1)[C@@]1(CC2)OC(=O)N(CC(=O)N(Cc2ccc(F)cc2)[C@@H](C)C(F)(F)F)C1=O	cell-free assay	competition with immobilised ligand	100
COc1cnc(Nc2cccc(S(N)(=O)=O)c2)nc1N1CCN(c2ccccc2)C(=O)C1	binding	competition with immobilised ligand	100
CO[C@@H](C)c1c(Nc2ccc([C@@H](N(C)C(=O)C3CCS(=O)(=O)CC3)C(F)(F)F)cc2)cnc2cc(Cl)nn12	cell-free assay	competition with immobilised ligand	97
C=CC(=O)N1CCC(C(=O)NCC(=O)N2CCN(c3nc(-c4cnc(N)nc4C(F)F)nc(N4CCOCC4)n3)CC2)CC1	binding	competition with immobilised ligand	100
